Laboratory results: ChEMBL document CHEMBL1121478, “Potential prophylactic antitumor activity of retinylidene 1,3-diketones” (1980)
Activity calls are given as the source filed them. The calls are words filed in the database; no cut-off is given here.

Key:
Cricetinae gen. sp. [1] = experiment: Compound is evaluated for its intrinsic ability to control epithelial cell differentiation by retinoids in hamster tracheal organ culture; type: functional, Trachea
Outline: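 Hamster trachea organ cultures (procedure from earlier reports). Retinoids tested at 10^-8, 10^-9 and 10^-10 M. Potency given as ED50.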

Cricetinae gen. sp. [2] = experiment: Compound is evaluated for its intrinsic ability to control epithelial cell differentiation by retinoids in hamster tracheal organ culture at 10e -8M; IA = inactive(16/17) 16 cultures were inactive out of 17; type: functional, organism-based; details: Trachea
Cricetinae gen. sp. [3] = experiment: Compound is evaluated for its intrinsic ability to control epithelial cell differentiation by retinoids in hamster tracheal organ culture at 10e-9 M; IA = inactive(12/16) 12 were inactive out of 16; type: functional, organism-based; details: Trachea
Cricetinae gen. sp. [4] = experiment: Compound is evaluated for its intrinsic ability to control epithelial cell differentiation by retinoids in hamster tracheal organ culture at 10e -9M; IA = inactive(7 cultures were inactive out of 7); type: functional, organism-based; details: Trachea
Cricetinae gen. sp. [5] = experiment: Compound is evaluated for its intrinsic ability to control epithelial cell differentiation by retinoids in hamster tracheal organ culture at 10e-8 M; act = active(4 cultures were active out of 5); type: functional, organism-based; details: Trachea
Cricetinae gen. sp. [6] = experiment: Compound is evaluated for its intrinsic ability to control epithelial cell differentiation by retinoids in hamster tracheal organ culture at 10e-9 M; IA = inactive(3/4) 3 were inactive out of 4; type: functional, organism-based; details: Trachea
Cricetinae gen. sp. [7] = experiment: Compound is evaluated for its intrinsic ability to control epithelial cell differentiation by retinoids in hamster tracheal organ culture at 10e -8M; IA = inactive( 6 cultures were inactive out of 7); type: functional, organism-based; details: Trachea
Cricetinae gen. sp. [8] = experiment: Compound is evaluated for its intrinsic ability to control epithelial cell differentiation by retinoids in hamster tracheal organ culture at 10e-8 M; IA = inactive(9/12) 9 were inactive out of 12; type: functional, organism-based; details: Trachea
Cricetinae gen. sp. [9] = experiment: Compound is evaluated for its intrinsic ability to control epithelial cell differentiation by retinoids in hamster tracheal organ culture at 10e -9M; IA =inactive(8/15) 8 were inactive out of 15; type: functional, organism-based; details: Trachea
Cricetinae gen. sp. [10] = experiment: Compound is evaluated for its intrinsic ability to control epithelial cell differentiation by retinoids in hamster tracheal organ culture at 10e -10M; IA = inactive(9/12) 9 were inactive out of 12; type: functional, organism-based; details: Trachea
Cricetinae gen. sp. [11] = experiment: Compound is evaluated for its intrinsic ability to control epithelial cell differentiation by retinoids in hamster tracheal organ culture at 10e-9 M; IA = inactive(14/16) 14 were inactive out of 16; type: functional, organism-based; details: Trachea

Molecule	TOC ED50 (Cricetinae gen. sp. [1]) [nM]	other results
CC1=C(/C=C/C(C)=C/C=C/C(C)=C/C=C2C(=O)CC(C)(C)CC2=O)C(C)(C)CCC1	0.24	–
CC1=C(/C=C/C(C)=C/C=C/C(C)=C/C=C2C(=O)CCCC2=O)C(C)(C)CCC1	0.11	–
CC1=C(/C=C/C(C)=C/C=C/C(C)=C/C=C2C(=O)CCC2=O)C(C)(C)CCC1	–	TOC ED50 (Cricetinae gen. sp. [2]): inactive
CC1=C(/C=C/C(C)=C/C=C/C(C)=C/C=C2C(=O)CCCCCCCCCCCC2=O)C(C)(C)CCC1	–	TOC ED50 (Cricetinae gen. sp. [3]): inactive
CCC(=O)C(=C/C=C(C)/C=C/C=C(C)/C=C/C1=C(C)CCCC1(C)C)C(=O)CC	–	TOC ED50 (Cricetinae gen. sp. [4]): inactive; TOC ED50 (Cricetinae gen. sp. [5]): Active
CC1=C(/C=C/C(C)=C/C=C/C(C)=C/C=C2C(=O)CC(c3ccccc3)CC2=O)C(C)(C)CCC1 (configuration not stated)	0.1	–
COc1ccc(C2CC(=O)C(=C/C=C(C)/C=C/C=C(C)/C=C/C3=C(C)CCCC3(C)C)C(=O)C2)cc1 (configuration not stated)	0.18	–
CC1=C(/C=C/C(C)=C/C=C/C(C)=C/C=C2C(=O)C=CC2=O)C(C)(C)CCC1	–	TOC ED50 (Cricetinae gen. sp. [6]): inactive
CCCC(=O)C(=C/C=C(C)/C=C/C=C(C)/C=C/C1=C(C)CCCC1(C)C)C(=O)CCC	–	TOC ED50 (Cricetinae gen. sp. [7]): inactive
CC1=C(/C=C/C(C)=C/C=C/C(C)=C/C=C2C(=O)c3ccccc3C2=O)C(C)(C)CCC1	–	TOC ED50 (Cricetinae gen. sp. [8]): inactive
CC1=C(/C=C/C(C)=C/C=C/C(C)=C/C=C2C(=O)CC(c3ccc(C(F)(F)F)cc3)CC2=O)C(C)(C)CCC1 (configuration not stated)	0.1	–
CC1=C(/C=C/C(C)=C/C=C/C(C)=C/C=C2C(=O)C(C(C)(C)C)CC(C(C)(C)C)C2=O)C(C)(C)CCC1 (configuration not stated)	–	TOC ED50 (Cricetinae gen. sp. [9]): inactive; TOC ED50 (Cricetinae gen. sp. [10]): inactive
2-[3,7-Dimethyl-9-(2,6,6-trimethyl-cyclohex-1-enyl)-nona-2,4,6,8-tetraenylidene]-[3]ferrocenophane-1,3-dione	–	TOC ED50 (Cricetinae gen. sp. [11]): inactive
CC1=C(/C=C/C(C)=C/C=C/C(C)=C/C=C2C(=O)CCCCCC2=O)C(C)(C)CCC1	0.22	–
CCC1CC(=O)C(=C/C=C(C)/C=C/C=C(C)/C=C/C2=C(C)CCCC2(C)C)C(=O)C1 (configuration not stated)	0.36	–
CC1=C(/C=C/C(C)=C/C=C/C(C)=C/C=C2C(=O)CCCCCCC2=O)C(C)(C)CCC1	0.24	–
CC1=C(/C=C/C(C)=C/C=C/C(C)=C/C=C2C(=O)CC(C)CC2=O)C(C)(C)CCC1 (configuration not stated)	0.8	–
CC1=C(/C=C/C(C)=C/C=C/C(C)=C/C=C2C(=O)CC(C(C)C)CC2=O)C(C)(C)CCC1 (configuration not stated)	0.21	–
CC(=O)C(=C/C=C(C)/C=C/C=C(C)/C=C/C1=C(C)CCCC1(C)C)C(C)=O	1.8	–
CC1=C(/C=C/C(C)=C/C=C/C(C)=C/C=C2C(=O)CCCCC2=O)C(C)(C)CCC1	0.38	–
